# Assay results as given in ChEMBL document CHEMBL4732162, “Design, synthesis and evaluation of novel ErbB/HDAC multitargeted inhibitors with selectivity in EGFR mutant cell lines” (Eur J Med Chem, 2021).
# pIC50: −log10 of the molar value. The source made the active and inactive calls. No cut-off for these calls is given here.
# Assays:
# [1] = system: A-431; test: Antiproliferative activity against human A431 cells incubated for 72 hrs by MTT assay; type: functional, cell-based; settings: A-431, 72 h
# [2] = target: T1, Histone deacetylase (Homo sapiens) (UniProt Q13547+O15379+Q9UBN7+Q92769+Q9UQL6+Q8WUI4+Q9BY41+Q96DB2+P56524+Q9UKV0+Q969S8); test: Inhibition of HDAC in human A431 cells assessed as increase in histone H3 acetylation at 0.5 to 5 uM after 48 hrs by Western blot analysis; type: cell-based; settings: A-431, dose 0.5-5 µM
# In short: (§1)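 Cells were treated with compound for 48 h and lysed on ice for 30 min in RIPA buffer with protease and phosphatase inhibitors. Lysates were cleared at 14000 g, 4 °C, and protein quantified by BCA. Samples were boiled in loading buffer, run on 10–12% SDS-PAGE and transferred to PVDF. Membranes were blocked 2 h, incubated in primary antibody overnight at 4 °C, then in secondary antibody 2 h at room temperature.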
# [3] = system: NCI-H1975; test: Induction of apoptosis in human NCI-H1975 cells assessed as increase in cleaved-PARP level at 0.5 to 5 uM after 48 hrs by Western blot analysis; type: functional, cell-based; settings: dose 0.5-5 µM; in short: as §1
# [4] = cells; type: cell-based; settings: BaF3, 72 h
# [5] = system: A549; test: Antiproliferative activity against human A549 cells incubated for 72 hrs by MTT assay; type: functional, cell-based; settings: A549, 72 h
# [6] = system: SK-BR-3; test: Antiproliferation activity against human SK-BR-3 cells incubated for 72 hrs by MTT assay; type: functional, cell-based; settings: SK-BR-3, 72 h
# In short: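 MTT assay. About 0.5–1 × 10⁴ cells/well were pre-incubated 12 h at 37 °C in 5% CO₂, then exposed to a concentration series of compound for 72 h. Formazan was dissolved in DMSO and absorbance read at 490 nm. Three wells per condition, three independent experiments. IC50 is the mean ± SD from the dose-response curves.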
# [7] = Antiproliferative activity against human NCI-H820 cells incubated for 72 hrs by MTT assay; type: functional, cell-based; settings: NCI-H820, 72 h
# [8] = target: T2, Epidermal growth factor receptor (Homo sapiens, UniProt P00533); test: Inhibition of EGFR in human NCI-H1975 cells assessed as reduction in AKT phosphorylation at S473 residues at 0.5 to 5 uM after 48 hrs by Western blot analysis; type: cell-based; settings: dose 0.5-5 µM; in short: as §1
# T2 sequence (P00533 whole entry): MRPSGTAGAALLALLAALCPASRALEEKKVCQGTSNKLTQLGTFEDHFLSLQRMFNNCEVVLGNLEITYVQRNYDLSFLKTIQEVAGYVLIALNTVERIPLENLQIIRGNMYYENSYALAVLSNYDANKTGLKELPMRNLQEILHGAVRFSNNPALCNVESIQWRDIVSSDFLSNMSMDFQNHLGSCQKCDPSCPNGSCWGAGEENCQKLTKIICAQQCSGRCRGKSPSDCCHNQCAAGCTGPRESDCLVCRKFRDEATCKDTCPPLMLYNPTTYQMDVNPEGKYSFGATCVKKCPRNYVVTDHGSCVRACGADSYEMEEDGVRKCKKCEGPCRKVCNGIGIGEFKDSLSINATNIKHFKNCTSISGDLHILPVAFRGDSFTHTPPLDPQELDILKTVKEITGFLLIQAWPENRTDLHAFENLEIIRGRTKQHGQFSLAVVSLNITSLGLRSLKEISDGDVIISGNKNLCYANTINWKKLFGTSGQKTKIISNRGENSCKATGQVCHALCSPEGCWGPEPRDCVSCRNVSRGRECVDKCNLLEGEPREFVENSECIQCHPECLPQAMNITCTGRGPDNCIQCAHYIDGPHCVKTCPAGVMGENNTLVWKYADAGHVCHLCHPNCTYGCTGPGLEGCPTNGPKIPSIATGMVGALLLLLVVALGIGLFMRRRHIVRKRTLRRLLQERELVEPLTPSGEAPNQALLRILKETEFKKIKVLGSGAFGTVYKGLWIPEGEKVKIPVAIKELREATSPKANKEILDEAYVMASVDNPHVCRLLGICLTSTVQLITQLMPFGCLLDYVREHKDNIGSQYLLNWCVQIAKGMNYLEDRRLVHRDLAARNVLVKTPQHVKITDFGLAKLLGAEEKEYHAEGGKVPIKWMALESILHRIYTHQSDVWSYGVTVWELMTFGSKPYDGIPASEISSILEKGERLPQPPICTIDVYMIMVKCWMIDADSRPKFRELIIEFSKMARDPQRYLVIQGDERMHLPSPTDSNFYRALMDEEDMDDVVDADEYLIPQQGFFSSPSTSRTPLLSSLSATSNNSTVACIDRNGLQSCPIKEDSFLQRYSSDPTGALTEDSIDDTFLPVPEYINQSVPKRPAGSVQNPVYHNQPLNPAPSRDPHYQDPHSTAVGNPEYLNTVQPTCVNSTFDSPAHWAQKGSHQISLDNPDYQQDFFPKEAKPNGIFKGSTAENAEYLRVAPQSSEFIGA
# [9] = system: NCI-H1975; test: Induction of apoptosis in human NCI-H1975 cells assessed as necrotic cells at 2.5 uM incubated for 48 hrs by propidium iodide and annexin-V FITC staining based flow cytometry (Rvb =0.18% ); type: functional
# [10] = system: NCI-H1975; test: Induction of apoptosis in human NCI-H1975 cells assessed as early apoptotic cells at 2.5 uM incubated for 48 hrs by propidium iodide and annexin-V FITC staining based flow cytometry (reference value: 6.67 %); type: functional
# [11] = target: Epidermal growth factor receptor (Homo sapiens, UniProt P00533, L858R/T790M); test: Inhibition of EGFR L858R/T790M (unknown origin) by mobility shift assay
# [12] = target: T2, Epidermal growth factor receptor; test: Inhibition of EGFR in human NCI-H1975 cells assessed as reduction in EGFR phosphorylation at Tyr-1068 residues after 48 hrs by Western blot analysis; type: cell-based; settings: dose 0.5-5 µM; in short: as §1
# [13] = system: NCI-H1975; test: Induction of apoptosis in human NCI-H1975 cells assessed as early apoptotic cells at 0.5 uM incubated for 48 hrs by propidium iodide and annexin-V FITC staining based flow cytometry (reference value: 6.67 %); type: functional
# [14] = system: NCI-H1975; test: Down regulation of AKT protein expression in human NCI-H1975 cells at 0.5 to 5 uM after 48 hrs by Western blot analysis; type: functional, cell-based; settings: dose 0.5-5 µM; in short: as §1
# [15] = system: NCI-H838; test: Antiproliferation activity against human NCI-H838 cells incubated for 72 hrs by MTT assay; type: functional, cell-based; settings: NCI-H838, 72 h
# [16] = system: NCI-H1975; test: Induction of apoptosis in human NCI-H1975 cells assessed as increase in cleaved-caspase 7 level at 0.5 to 5 uM after 48 hrs by Western blot analysis; type: functional, cell-based; settings: dose 0.5-5 µM; in short: as §1
# [17] = target: Epidermal growth factor receptor (Homo sapiens, UniProt P00533, L858R); test: Inhibition of EGFR L858R (unknown origin) by mobility shift assay
# Epidermal growth factor receptor (Homo sapiens, UniProt P00533, L858R), sequence (P00533 25-1210 L858R limits assumed): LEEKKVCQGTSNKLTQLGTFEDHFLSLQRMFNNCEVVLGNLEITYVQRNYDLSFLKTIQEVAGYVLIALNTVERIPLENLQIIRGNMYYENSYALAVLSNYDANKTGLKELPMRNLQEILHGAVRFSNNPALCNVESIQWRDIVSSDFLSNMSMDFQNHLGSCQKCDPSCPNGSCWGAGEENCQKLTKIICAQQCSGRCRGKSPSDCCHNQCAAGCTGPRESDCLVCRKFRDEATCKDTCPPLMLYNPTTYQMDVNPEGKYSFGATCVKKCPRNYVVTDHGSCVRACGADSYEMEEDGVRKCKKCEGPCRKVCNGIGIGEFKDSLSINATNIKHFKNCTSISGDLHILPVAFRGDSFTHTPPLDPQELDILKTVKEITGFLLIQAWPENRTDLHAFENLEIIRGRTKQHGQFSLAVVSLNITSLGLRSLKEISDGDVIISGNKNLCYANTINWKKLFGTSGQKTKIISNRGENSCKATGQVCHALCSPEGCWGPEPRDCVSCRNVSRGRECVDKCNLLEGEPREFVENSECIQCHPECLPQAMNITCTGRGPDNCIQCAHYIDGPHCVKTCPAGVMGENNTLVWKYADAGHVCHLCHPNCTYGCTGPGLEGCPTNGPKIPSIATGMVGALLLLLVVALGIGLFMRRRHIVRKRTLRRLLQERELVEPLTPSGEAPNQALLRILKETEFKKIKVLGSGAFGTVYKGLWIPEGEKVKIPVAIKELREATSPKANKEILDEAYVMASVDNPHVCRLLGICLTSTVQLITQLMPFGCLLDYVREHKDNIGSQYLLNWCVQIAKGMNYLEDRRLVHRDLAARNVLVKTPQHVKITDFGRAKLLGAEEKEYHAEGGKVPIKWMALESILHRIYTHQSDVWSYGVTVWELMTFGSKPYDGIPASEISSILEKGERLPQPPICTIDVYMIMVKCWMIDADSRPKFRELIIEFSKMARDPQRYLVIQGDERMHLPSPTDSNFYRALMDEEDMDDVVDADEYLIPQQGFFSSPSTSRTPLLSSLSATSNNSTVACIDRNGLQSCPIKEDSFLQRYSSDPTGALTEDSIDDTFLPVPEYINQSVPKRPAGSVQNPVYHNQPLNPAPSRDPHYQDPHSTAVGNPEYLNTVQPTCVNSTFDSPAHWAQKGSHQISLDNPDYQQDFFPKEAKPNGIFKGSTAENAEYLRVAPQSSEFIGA
# [18] = target: T1, Histone deacetylase (Homo sapiens); test: Inhibition of HDAC in human NCI-H1975 cells assessed as increase in histone H3 acetylation after 48 hrs by Western blot analysis; type: cell-based; settings: dose 0.5-5 µM; in short: as §1
# [19] = system: NCI-H1975; test: Induction of apoptosis in human NCI-H1975 cells assessed as necrotic cells at 0.5 uM incubated for 48 hrs by propidium iodide and annexin-V FITC staining based flow cytometry (Rvb =0.18% ); type: functional
# [20] = target: Histone deacetylase 1 (Homo sapiens, UniProt Q13547); test: Inhibition of HDAC1 (unknown origin)
# Histone deacetylase 1, sequence (Q13547 whole entry): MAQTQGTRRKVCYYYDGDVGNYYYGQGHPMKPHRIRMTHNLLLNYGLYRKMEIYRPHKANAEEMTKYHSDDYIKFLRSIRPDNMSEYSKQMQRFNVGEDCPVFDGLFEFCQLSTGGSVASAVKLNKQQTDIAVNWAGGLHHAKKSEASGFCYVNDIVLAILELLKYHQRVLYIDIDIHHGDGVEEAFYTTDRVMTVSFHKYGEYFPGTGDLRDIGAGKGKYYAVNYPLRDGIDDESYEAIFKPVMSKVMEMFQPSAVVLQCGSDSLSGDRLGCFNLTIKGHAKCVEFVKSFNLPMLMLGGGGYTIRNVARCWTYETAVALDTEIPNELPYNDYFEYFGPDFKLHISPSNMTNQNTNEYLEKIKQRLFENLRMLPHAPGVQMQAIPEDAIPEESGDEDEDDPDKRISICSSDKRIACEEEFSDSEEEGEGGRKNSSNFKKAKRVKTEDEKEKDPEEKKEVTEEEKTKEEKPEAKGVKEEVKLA
# [21] = system: NCI-H1975; test: Induction of apoptosis in human NCI-H1975 cells assessed as increase in cleaved-caspase 3 level at 0.5 to 5 uM after 48 hrs by Western blot analysis; type: functional, cell-based; settings: dose 0.5-5 µM; in short: as §1
# [22] = target: T2, Epidermal growth factor receptor; test: Inhibition of EGFR in human A431 cells assessed as reduction in EGFR phosphorylation at Tyr-1068 residues at 0.5 to 5 uM after 48 hrs by Western blot analysis; type: cell-based; settings: A-431, dose 0.5-5 µM; in short: as §1
# [23] = target: T2, Epidermal growth factor receptor; test: Inhibition of EGFR in human A431 cells assessed as reduction in EGFR phosphorylation at Tyr-1173 residues at 0.5 to 5 uM after 48 hrs by Western blot analysis; type: cell-based; settings: A-431, dose 0.5-5 µM; in short: as §1
# [24] = system: NCI-H1975; test: Antiproliferative activity against human NCI-H1975 cells incubated for 72 hrs by MTT assay; type: functional, cell-based; settings: NCI-H1975, 72 h
# [25] = system: NCI-H1975; test: Induction of apoptosis in human NCI-H1975 cells assessed as increase in cleaved-caspase 8 level at 0.5 to 5 uM after 48 hrs by Western blot analysis; type: functional, cell-based; settings: dose 0.5-5 µM; in short: as §1
# [26] = system: NCI-H1975; test: Induction of apoptosis in human NCI-H1975 cells assessed as late apoptotic cells at 2.5 uM incubated for 48 hrs by propidium iodide and annexin-V FITC staining based flow cytometry (Rvb =4.20 %); type: functional
# [27] = target: T2, Epidermal growth factor receptor; test: Inhibition of EGFR in human NCI-H1975 cells assessed as reduction in EGFR phosphorylation at Tyr-1173 residues after 48 hrs by Western blot analysis; type: cell-based; settings: dose 0.5-5 µM; in short: as §1
# [28] = system: NCI-H1975; test: Induction of apoptosis in human NCI-H1975 cells assessed as necrotic cells at 5 uM incubated for 48 hrs by propidium iodide and annexin-V FITC staining based flow cytometry (Rvb =0.18% ); type: functional
# [29] = system: NCI-H1975; test: Induction of apoptosis in human NCI-H1975 cells assessed as late apoptotic cells at 5 uM incubated for 48 hrs by propidium iodide and annexin-V FITC staining based flow cytometry (Rvb =4.20 %); type: functional
# [30] = system: NCI-H1975; test: Induction of apoptosis in human NCI-H1975 cells assessed as late apoptotic cells at 0.5 uM incubated for 48 hrs by propidium iodide and annexin-V FITC staining based flow cytometry (Rvb =4.20 %); type: functional
# [31] = system: NCI-H1975; test: Down regulation of EGFR protein expression in human NCI-H1975 cells at 0.5 to 5 uM after 48 hrs by Western blot analysis; type: functional, cell-based; settings: dose 0.5-5 µM; in short: as §1
# [32] = target: Receptor tyrosine-protein kinase erbB-2 (Homo sapiens, UniProt P04626); test: Inhibition of HER2 (unknown origin) by mobility shift assay
# Receptor tyrosine-protein kinase erbB-2, sequence (P04626 whole entry): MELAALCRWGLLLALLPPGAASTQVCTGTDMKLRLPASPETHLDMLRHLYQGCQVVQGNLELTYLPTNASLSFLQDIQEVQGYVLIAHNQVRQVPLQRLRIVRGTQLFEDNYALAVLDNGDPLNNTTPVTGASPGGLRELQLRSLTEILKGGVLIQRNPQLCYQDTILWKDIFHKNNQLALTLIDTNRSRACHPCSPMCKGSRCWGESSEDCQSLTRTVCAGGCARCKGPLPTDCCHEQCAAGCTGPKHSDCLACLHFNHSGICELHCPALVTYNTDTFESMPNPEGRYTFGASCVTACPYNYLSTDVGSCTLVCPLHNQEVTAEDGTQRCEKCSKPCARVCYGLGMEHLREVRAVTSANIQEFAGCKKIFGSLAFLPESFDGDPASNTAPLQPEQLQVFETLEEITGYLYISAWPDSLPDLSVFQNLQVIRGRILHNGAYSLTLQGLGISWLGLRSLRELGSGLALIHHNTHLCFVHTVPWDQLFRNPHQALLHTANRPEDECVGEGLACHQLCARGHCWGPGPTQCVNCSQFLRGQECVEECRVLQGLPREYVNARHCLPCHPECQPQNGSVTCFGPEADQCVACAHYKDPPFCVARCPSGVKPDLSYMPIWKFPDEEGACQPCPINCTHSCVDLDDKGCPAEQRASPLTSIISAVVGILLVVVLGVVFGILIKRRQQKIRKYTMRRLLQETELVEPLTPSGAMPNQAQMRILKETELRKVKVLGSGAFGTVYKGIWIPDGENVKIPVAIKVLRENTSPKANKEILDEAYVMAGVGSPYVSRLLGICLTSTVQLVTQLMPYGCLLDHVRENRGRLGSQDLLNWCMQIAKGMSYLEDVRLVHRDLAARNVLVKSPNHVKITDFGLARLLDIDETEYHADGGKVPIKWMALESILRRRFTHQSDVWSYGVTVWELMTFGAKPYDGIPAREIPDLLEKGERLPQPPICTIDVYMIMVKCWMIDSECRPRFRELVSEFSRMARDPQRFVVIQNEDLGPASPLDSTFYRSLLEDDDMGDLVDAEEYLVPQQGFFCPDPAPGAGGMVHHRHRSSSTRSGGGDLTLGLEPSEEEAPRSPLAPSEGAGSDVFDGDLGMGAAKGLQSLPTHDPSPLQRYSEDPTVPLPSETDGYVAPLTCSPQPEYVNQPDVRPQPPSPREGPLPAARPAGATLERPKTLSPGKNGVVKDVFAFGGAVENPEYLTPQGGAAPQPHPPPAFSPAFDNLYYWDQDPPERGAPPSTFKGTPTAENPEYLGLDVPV
# In short: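 In vitro kinase activity was measured by mobility shift assay, run by a contract provider.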
structure (smiles),measurement,setting,value
C=CC(=O)Nc1cc2c(Nc3ccc(F)c(Cl)c3)ncnc2cc1OCc1cn(CCCC(=O)NO)nn1,pIC50,[1],4.69
same,inhibition,[2],Active
same,Activity,[3],Active
same,pIC50,[4],5.12
same,pIC50,[5],< 4.30
same,pIC50,[6],4.51
same,pIC50,[7],5.76
same,inhibition,[8],Active
same,Activity,[9],0.36%
same,Activity,[10],31.38%
same,pIC50,[11],8.82
same,inhibition,[12],Dose-dependent effect
same,Activity,[13],24.28%
same,Activity,[14],Active
same,pIC50,[15],< 4.30
same,Activity,[16],Active
same,pIC50,[17],8.96
same,inhibition,[18],Dose-dependent effect
same,Activity,[19],0.08%
same,pIC50,[20],7.12
same,Activity,[21],Active
same,inhibition,[22],Active
same,inhibition,[23],Active
same,pIC50,[24],5.74
same,Activity,[25],Active
same,Activity,[26],14.3%
same,inhibition,[27],Dose-dependent effect
same,Activity,[28],0.57%
same,Activity,[29],18.07%
same,Activity,[30],13.07%
same,Activity,[31],Active
same,pIC50,[32],8.24
